Hits are enriched below; roughly 3.5% of the tested compounds scored in any of these assays.
MrgX1 PAM: allosterically activates human MrgX1 receptor signaling | MrgX1-HEK293, Fluo-4 calcium flux, FDSS; active compounds read high | AID 588675 | 310,000 tested, 0.63% active | Q96LB2 | B-score at 10 µM;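 active = plate-corrected calcium response at least 3 library SD above typical, normal starting fluorescence, not activating the receptor alone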;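 also: compound read alongside a low EC10 to EC30 dose of BAM8-22 agonist; peak minus trough fluorescence over baseline measured at the second addition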
Target sequence (Q96LB2 whole entry, looked up): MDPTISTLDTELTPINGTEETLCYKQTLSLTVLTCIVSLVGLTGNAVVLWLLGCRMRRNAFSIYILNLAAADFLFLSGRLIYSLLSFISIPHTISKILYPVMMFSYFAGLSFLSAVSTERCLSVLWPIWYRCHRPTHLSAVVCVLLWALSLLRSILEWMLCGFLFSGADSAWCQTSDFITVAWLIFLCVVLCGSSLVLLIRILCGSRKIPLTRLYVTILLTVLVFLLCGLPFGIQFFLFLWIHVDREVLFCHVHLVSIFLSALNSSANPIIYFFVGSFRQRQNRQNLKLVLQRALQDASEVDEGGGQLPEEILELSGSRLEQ
MrgX1 antag: human MrgX1 receptor antagonism, primary screen. Q96LB2. MRGX1-HEK293 calcium flux, Fluo-4, BAM8-22 antagonism; active compounds read low. B-score at 10 µM. 310,000 tested, 1.3% active. AID 588676;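 active = calcium-response B-score plate-corrected more than 3 library SD below zero, starting fluorescence within 5 deviations, no agonist response on first addition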;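 also: peak minus trough fluorescence over baseline after final BAM8-22 challenge near maximal dose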
MrgX1 ag: activates human MrgX1 receptor signaling; 310,000 tested, 0.44% active; B-score at 10 µM; MrgX1-HEK293 cells, Fluo-4 calcium fluorescence, agonist mode; active compounds read high;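 active = calcium response B-score plate-corrected fluorescence ratio at least 3 library SD, with starting fluorescence B-score inside 5 SD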
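Material: MrgX1-expressing HEK293 cells; input: 15,000 cells per well; doses: test compound given as first of three sequential additions; schedule: overnight plating before 1 h dye loading; technique: Fluo-4 NW calcium-flux fluorescence, kinetic read; evaluation: baseline-normalised fluorescence change ratio, B-scored; control set: plate-wise positive and negative controls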
RGS4 act: potentiators or activators of RGS4; B-score at 10 µM; 310,000 tested, 0.92% active; AID 463111; HEK293 M3R/inducible RGS4, carbachol calcium flux Fluo4; active compounds read low;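 active = B-score of the integrated calcium signal more than 4 SD below the library mean, with starting fluorescence not abnormally high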;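 also: negative B-score means reduced calcium response which marks RGS4 activation or potentiation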
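Material: Inducible-RGS4 HEK293 cells carrying M3 receptor; also added: carbachol at ECmax as muscarinic agonist stimulus; incubation: compound preincubation 20 min at room temperature before agonist; signal: Fluo4-AM (2 µM) calcium-flux fluorescence, kinetic read; measure: integrated calcium ratio converted to B score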
RGS4 inh: inhibitors of human RGS4. P49798. HEK293 M3R/RGS4 inducible, Fluo-4 calcium flux; active compounds read high; triggered by carbachol at its EC20. B-score at 10 µM. 310,000 tested, 0.45% active;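 active = B-score, a plate-corrected calcium signal, over three deviations above library mean, with baseline fluorescence within five deviations of library mean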;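 also: RGS4 expression induced by doxycycline in cells with stable M3 receptor; B-score is computed from the integrated fluorescence ratio over baseline after carbachol; higher B-score means a larger calcium signal and so more RGS4 inhibition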
Target sequence (P49798 whole entry, looked up): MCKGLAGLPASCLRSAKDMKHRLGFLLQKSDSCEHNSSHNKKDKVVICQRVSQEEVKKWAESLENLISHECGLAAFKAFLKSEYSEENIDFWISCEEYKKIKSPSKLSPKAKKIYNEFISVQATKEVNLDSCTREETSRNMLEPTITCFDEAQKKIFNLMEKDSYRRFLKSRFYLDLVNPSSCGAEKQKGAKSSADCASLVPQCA
MrgX1 antag conf: human MrgX1 receptor antagonism, re-confirmation screen. shares compounds with MrgX1 antag. MrgX1-HEK293, BAM8-22 calcium flux, Fluo-4; active compounds read low. remaining BAM8-22 calcium response % of control (active compounds read low), % at 10 µM. 2,300 tested, 19% active;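 active = remaining agonist calcium response no higher than 100% minus 3 SD of agonist-only control wells, with starting fluorescence near control levels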;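 also: agonist BAM8-22 given at a near maximal EC90 to ECmax level; peak minus minimum fluorescence divided by baseline after agonist addition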
HEK293 Ca flux: activity in parental HEK293 cells lacking MrgX1 | fluorescence ratio F(max-min)/F0 at 10 µM | 4,000 tested, 2% active | Fluo-4 calcium fluorescence, FDSS | shares compounds with MrgX1 antag;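 active = duplicate-averaged calcium fluorescence ratio at least three times the standard deviation of buffer wells, a nonspecific response in parental cells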
HEK293 Ca counter: MrgX1 allosteric activator counter-screen hit in parental HEK293 cells; shares compounds with MrgX1 antag; fluorescence ratio F(max-min)/F0 at 10 µM; parental HEK293 calcium flux, Fluo-4 fluorescence ratio; active compounds read high; AID 624114; 4,000 tested, 0.4% active;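 active = calcium fluorescence ratio, averaged over duplicates, at least 3 SD of the buffer-well ratio, meaning a nonspecific response in receptor-free cells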;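 also: untransfected parental HEK293 lacking MrgX1 used as counterscreen for MrgX1 allosteric activators; fluorescence change taken during the second addition on a kinetic imager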
HEK293 Ca cntr2: activity in parental HEK293 cells lacking MrgX1 receptor; Fluo-4 calcium fluorescence (FDSS); active compounds read high; fluorescence ratio F(max-min)/F0 at 10 µM; AID 624115; 4,000 tested, 8.7% active; shares compounds with MrgX1 antag;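 active = calcium fluorescence ratio at least three times the spread of buffer wells, meaning a non-specific response in parental cells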
* marks the source's active call; other numbers are inactive results; i = inactive; . = no result given.

SMILES	MrgX1 PAM	MrgX1 antag	MrgX1 ag	RGS4 act	RGS4 inh	MrgX1 antag conf	HEK293 Ca flux	HEK293 Ca counter	HEK293 Ca cntr2
O=C(NCCCN1CCCCCC1)c1ccc2c(Cl)c3c(nc2c1)CCCC3	i	i	i	i	i	.	.	.	.
Cc1ccc2nc(N3CCN(c4cccc(C)c4C)CC3)c3nnnn3c2c1	i	i	i	i	i	.	.	.	.
O=C(NC(=S)NCCN1CCOCC1)c1ccccc1Cl	i	-4.9*	i	i	i	i	i	i	i
CCN(CC)C(=O)C1CC(=O)N(c2ccc(F)c(Cl)c2)C1 (stereo not given)	i	i	i	i	i	.	.	.	.
CCOC(=O)CC1C(=O)NCCN1Cc1cccc(C(F)(F)F)c1 (stereo not given)	i	-4.7*	i	i	i	i	i	i	i
N#Cc1sc2nc(-c3ccccc3)cc(-c3ccco3)c2c1N	i	-10*	i	i	i	i	i	i	i
O=C(O)CCCC(=O)Nc1ccccc1C(=O)O	i	-6.4*	i	i	i	i	i	i	i
COc1cccc(C(=O)Oc2c(Br)cc(Br)cc2/C=N/NC(=O)c2cc(C)[nH]n2)c1	i	i	i	i	i	.	.	.	.
COc1ccc(OC)c(S(=O)(=O)Nc2ccc(CC(=O)O)cc2)c1	i	-9.2*	i	i	i	i	i	i	i
COC(=O)C1CC(c2c(OC)cc(OC)cc2OC)=NO1 (stereo not given)	i	i	i	i	i	.	.	.	.
O=C(OCc1nnc(-c2ccccc2)o1)C1CC(=O)N(Cc2ccco2)C1 (stereo not given)	i	-5*	i	i	i	i	i	i	i
COC(C(=O)NC(C(C)C)C(C)C)c1ccccc1 (stereo not given)	i	-5.9*	i	i	i	i	i	i	i
COC(=O)c1cc(S(=O)(=O)N2CCOCC2)c(Cl)cc1N1CCOCC1	i	i	i	i	i	.	.	.	.
COc1ccc(C(=O)CCc2nc3ccccc3s2)cc1	i	i	i	i	i	.	.	.	.
COC(=O)[C@@H](NC(=O)O[C@@H]1C(=O)c2cc(Br)ccc2O[C@H]1c1cccc(OC)c1)C(C)C	i	i	i	i	i	.	.	.	.
CC1=C(C(=O)Nc2ccccc2)C(c2ccco2)C(C#N)=C(SCC(=O)OC(C)C)N1 (stereo not given)	i	-11*	i	i	i	i	i	i	i
Brc1cccc(C2Nc3cccc4cccc(c34)N2)c1	i	i	i	i	i	.	.	.	.
CCOC(=O)c1nc(S(C)(=O)=O)ncc1N1CCOCC1	i	i	i	i	i	.	.	.	.
CC(C)c1ccc(/C=C2\CC/C(=C\C=N\N(C)C)C2=O)cc1	i	i	i	i	i	.	.	.	.
N/C(=N\N=C\c1cccs1)SC1CC(=O)N(c2ccc(Br)cc2)C1=O (stereo not given)	i	i	i	i	i	.	.	.	.
O=C(Nc1cn(-c2ccccc2)nc1-c1ccc(F)cc1)c1ccccc1	i	-5.3*	i	i	i	81%*	i	i	i
Cc1cccc(CN2CCN(C(=S)Nc3ccccc3)CC2)c1	i	-5*	i	i	i	i	i	i	i
Nc1c(C(=O)NCc2ccc(Cl)cc2)sc2nc3c(c(C(F)(F)F)c12)CCC3	i	i	i	i	i	.	.	.	.
COc1ccc(N(CC(=O)O)S(=O)(=O)c2cccnc2)cc1	i	-6.8*	i	i	i	i	i	i	i
O=C(Oc1ccc(-c2nnco2)cc1)c1ccco1	i	i	i	i	i	.	.	.	.
SMILES	MrgX1 PAM	MrgX1 antag	MrgX1 ag	RGS4 act	RGS4 inh	MrgX1 antag conf	HEK293 Ca flux	HEK293 Ca counter	HEK293 Ca cntr2
O=C(Nc1ncc([N+](=O)[O-])s1)c1ccc2c(c1)OCO2	i	i	i	i	i	.	.	.	.
CC(C)NC(=O)CC1Nc2c3ccccc3nc(=S)n2C1=O (stereo not given)	i	-5.3*	i	i	i	i	i	i	i
CCCCOC(=O)Nc1cccc(C(C)=O)c1	i	i	i	i	i	.	.	.	.
O=C(Nc1cccnc1)c1ccc(COc2ccccc2Br)cc1	i	-7.4*	i	i	i	i	i	i	i
CC(=O)COc1ncnc2c(Cl)cc(Cl)cc12	i	-4.9*	i	i	i	i	i	i	i
CN1C(=O)N(C)C2C1N(CN1CCCCC1)C(=O)N2CN1CCCCC1 (stereo not given)	i	-4.9*	i	i	i	84%*	i	i	i
CC(=O)c1ccccc1OC(=O)CCN1C(=O)C2C3C=CC(C4CC34)C2C1=O (stereo not given)	i	-4.5*	i	i	i	i	i	i	i
NC(=S)Nc1cc2ccccc2c2ccccc12	i	-4.8*	i	i	i	i	i	i	i
O=C(CSc1nnnn1-c1cccc(Cl)c1)Nc1ccc2c(c1)CCC2	i	i	i	i	i	.	.	.	.
CCN(C(=O)c1c(-c2ccccc2)noc1C)c1ccccc1	i	-4.6*	i	i	i	i	i	i	i
COc1cc2c(cc1OC)n(CC(=O)NC1CCCCCC1)n1c(C)cc(=O)nc21	i	i	i	i	i	.	.	.	.
CC1=C(C#N)C(c2ccoc2)C(C(=O)OCc2ccccc2)=C(N)S1 (stereo not given)	i	i	i	i	i	.	.	.	.
CN(C)S(=O)(=O)Oc1cccc(C(=O)Nc2ccccc2Cl)c1	i	i	i	i	i	.	.	.	.
Cc1cccc(-n2ncc3c(NCCc4ccc(S(N)(=O)=O)cc4)ncnc32)c1	i	-5.5*	i	i	i	82%*	i	i	i
FC(F)(F)c1ccccc1NC(=S)N1CCN(Cc2ccc3c(c2)OCO3)CC1	i	-7.4*	i	i	i	i	i	i	i
